Marks after values point to notes of the source that are not given here.
What was measured:
[1] = test system: 48 h-larvae mwh +/+ flr^3; assay: Wing spot test; format: in vivo, Drosophila melanogaster; details: for Small single spots (1–2 cells), statistical diagnosis / Total spots, statistical diagnosis: m = 2; for Small single spots (1–2 cells), statistical diagnosis / Total spots, statistical diagnosis / Large single spots (>cells), statistical diagnosis / Twin spots, statistical diagnosis: vs control; for Large single spots (>cells), statistical diagnosis / Twin spots, statistical diagnosis: m = 5
Outline: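 Crosses: mwh/mwh females × flr3/TM3,Bds males mated 2 h, eggs laid over 2 h. 48 h larvae were collected on 20% sucrose, washed in 24 ± 1 °C water, held 24 h in the dark on filter paper with PP-IX (0–69 mM in 5% sucrose), then fed CrO3 (0.025–2.5 mM) in instant medium, in triplicate. Non-Ser wings were scored at 40× for small (1–2 cells), large and twin spots. Frei–Würgler one-sided test, α=β=0.05, m multiplication factor.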

[2] = test system: 48 h-old mwh+/+flr^3 larvae; assay: Toxicity test; format: in vivo, Drosophila melanogaster; details: for % of non-viable larvae / No. of viable larvae ± SEM: 500 larvae

## [O]=[Cr](=[O])=[O] [CrO3, chromium trioxide]
[1]; CrO3 0.025 mM, 120 wings
  Large single spots (>cells) per wing: 0.04 spots per wing
  Large single spots (>cells), number of spots: 5
  Small single spots (1–2 cells) per wing: 0.26 spots per wing
  Small single spots (1–2 cells), number of spots: 31
  Total spots per wing: 0.33 spots per wing
  Total spots, number of spots: 40
  Twin spots per wing: 0.03 spots per wing
  Twin spots, number of spots: 4
[1]; CrO3 0.025 mM
  Small single spots (1–2 cells), statistical diagnosis: −
  Total spots, statistical diagnosis: −
  Large single spots (>cells), statistical diagnosis: −
[1]; CrO3 0.25 mM and higher, all kinds of spots
  Statistical significance of spot induction vs control: Statistical significant differences were found for all kinds of spots
[1]; CrO3 0.25 mM, 150 wings
  Large single spots (>cells) per wing: 0.11 spots per wing
  Large single spots (>cells), number of spots: 16
  Small single spots (1–2 cells) per wing: 0.43 spots per wing
  Small single spots (1–2 cells), number of spots: 64
  Total spots per wing: 0.59 spots per wing
  Total spots, number of spots: 88
  Twin spots per wing: 0.05 spots per wing
  Twin spots, number of spots: 8
[1]; CrO3 0.25 mM
  Small single spots (1–2 cells), statistical diagnosis: +
  Total spots, statistical diagnosis: +
  Large single spots (>cells), statistical diagnosis: −
  Twin spots, statistical diagnosis: +
[1]; CrO3 1.25 mM, 118 wings
  Large single spots (>cells) per wing: 0.36 spots per wing
  Large single spots (>cells), number of spots: 42
  Small single spots (1–2 cells) per wing: 0.63 spots per wing
  Small single spots (1–2 cells), number of spots: 74
  Total spots per wing: 1.12 spots per wing
  Total spots, number of spots: 132
  Twin spots per wing: 0.14 spots per wing
  Twin spots, number of spots: 16
[1]; CrO3 1.25 mM
  Small single spots (1–2 cells), statistical diagnosis: +
  Total spots, statistical diagnosis: +
  Large single spots (>cells), statistical diagnosis: +
  Twin spots, statistical diagnosis: +
[1]; CrO3 2.0 mM, 80 wings
  Large single spots (>cells) per wing: 0.52 spots per wing
  Large single spots (>cells), number of spots: 42
  Small single spots (1–2 cells) per wing: 0.81 spots per wing
  Small single spots (1–2 cells), number of spots: 65
  Total spots per wing: 1.79 spots per wing
  Total spots, number of spots: 143
  Twin spots per wing: 0.45 spots per wing
  Twin spots, number of spots: 36
[1]; CrO3 2.0 mM
  Small single spots (1–2 cells), statistical diagnosis: +
  Total spots, statistical diagnosis: +
  Large single spots (>cells), statistical diagnosis: +
  Twin spots, statistical diagnosis: +
[1]; CrO3 2.5 mM, 120 wings
  Large single spots (>cells) per wing: 1.97 spots per wing
  Large single spots (>cells), number of spots: 236
  Small single spots (1–2 cells) per wing: 2.87 spots per wing
  Small single spots (1–2 cells), number of spots: 344
  Total spots per wing: 6.95 spots per wing
  Total spots, number of spots: 834
  Twin spots per wing: 2.11 spots per wing
  Twin spots, number of spots: 254
[1]; CrO3 2.5 mM
  Small single spots (1–2 cells), statistical diagnosis: +
  Total spots, statistical diagnosis: +
  Large single spots (>cells), statistical diagnosis: +
  Twin spots, statistical diagnosis: +
[1]; higher CrO3 concentration (2.5 mM)
  Frequency of mutation relative to the control group: 20 times
[2]; CrO3 0.25 mM
  % of non-viable larvae: 10%
  No. of viable larvae ± SEM: 448 ± 0.3
[2]; CrO3 2.0 mM
  No. of viable larvae ± SEM: 325 ± 2.8
[2]; CrO3 2.0 mM, significant to p < 0.05 compared with control
  % of non-viable larvae: 35 ^* %
[2]; CrO3 2.5 mM
  Mortality: 61%
  Reduction of viability over the control: 45%
  No. of viable larvae ± SEM: 194 ± 0.8
[2]; CrO3 2.5 mM, significant to p < 0.05 compared with control
  % of non-viable larvae: 61 ^* %
[2]; CrO3 2 and 2.5 mM
  Toxicity compared to the control: toxic

From article PMC5598375 (Toxicology Reports, 2014)
